MrgX1 agonist: agonists of human MrgX1 receptor, primary screen, HEK293 cells, Fluo-4 calcium flux. Mas-related G-protein coupled receptor member X1 (Homo sapiens), Q96LB2. Fluo-4 calcium fluorescence, agonist mode; hits give high values. B-score at 10 µM. 0.44% of 310,000 active. AID 588627, 2011;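 active = calcium response B-score plate-corrected fluorescence ratio at least 3 library SD, with starting fluorescence B-score inside 5 SD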
Target sequence (Q96LB2 whole entry, looked up): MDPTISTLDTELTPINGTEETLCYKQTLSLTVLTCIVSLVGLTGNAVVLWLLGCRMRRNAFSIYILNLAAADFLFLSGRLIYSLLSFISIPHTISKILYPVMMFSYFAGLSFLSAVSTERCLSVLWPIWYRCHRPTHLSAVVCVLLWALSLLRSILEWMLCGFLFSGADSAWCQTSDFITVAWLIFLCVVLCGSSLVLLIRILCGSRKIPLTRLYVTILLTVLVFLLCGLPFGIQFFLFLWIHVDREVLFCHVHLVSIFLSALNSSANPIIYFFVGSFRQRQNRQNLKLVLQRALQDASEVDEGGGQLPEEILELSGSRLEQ
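Material – MrgX1-expressing HEK293 cells · Input – 15,000 cells seeded per well · Dosing – compound as first of three additions · Times – overnight seeding, then 1 h dark dye loading · Measured by – kinetic Fluo-4 NW fluorescence of intracellular calcium · Read-out – B-scored fluorescence response ratio · Benchmarks – positive and negative control wells on each plate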
RGS4 block: RGS4 inhibitors, primary screen, cell-based, HEK293 M3R inducible RGS4, calcium flux; Regulator of G-protein signaling 4 (Homo sapiens), P49798; Fluo-4 calcium flux; hits give high values; triggered by carbachol at its EC20; B-score at 10 µM; 0.45% of 310,000 active; AID 463165, 2010;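 active = B-score, a plate-corrected calcium signal, over three deviations above library mean, with baseline fluorescence within five deviations of library mean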;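 note: RGS4 expression induced by doxycycline in cells with stable M3 receptor; B-score is computed from the integrated fluorescence ratio over baseline after carbachol; higher B-score means a larger calcium signal and so more RGS4 inhibition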
Target sequence (P49798 whole entry, looked up): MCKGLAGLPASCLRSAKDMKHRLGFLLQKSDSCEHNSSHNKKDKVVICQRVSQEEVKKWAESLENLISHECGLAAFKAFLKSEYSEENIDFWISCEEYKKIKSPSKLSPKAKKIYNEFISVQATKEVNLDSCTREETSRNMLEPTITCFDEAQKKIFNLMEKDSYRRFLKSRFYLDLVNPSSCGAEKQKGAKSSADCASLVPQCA
MrgX1 antagonist: antagonists of human MrgX1 receptor, primary screen, HEK293 cells, Fluo-4 calcium flux | Mas-related G-protein coupled receptor member X1 (Homo sapiens), Q96LB2 | BAM8-22 antagonism; hits give low values | 1.3% of 310,000 active | B-score at 10 µM;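 active = calcium-response B-score plate-corrected more than 3 library SD below zero, starting fluorescence within 5 deviations, no agonist response on first addition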;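 note: peak minus trough fluorescence over baseline after final BAM8-22 challenge near maximal dose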
RGS4 pot: RGS4 potentiators or activators, primary screen, cell-based, HEK293 M3R inducible RGS4, calcium flux. carbachol calcium flux Fluo4; hits give low values. B-score at 10 µM. 0.92% of 310,000 active;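 active = B-score of the integrated calcium signal more than 4 SD below the library mean, with starting fluorescence not abnormally high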;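 note: negative B-score means reduced calcium response which marks RGS4 activation or potentiation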
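Material: M3R-expressing HEK293 line, RGS4 induced by doxycycline | Schedule: Overnight RGS4 induction, 30 min dye load 37 °C, 20 min compound RT | Measured by: Fluo4 fluorescence kinetic imaging of calcium | Read-out: Integrated calcium ratio converted to B score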
MrgX1 PAM: positive allosteric modulators of MrgX1, primary screen, HEK293 cells, Fluo-4 calcium flux. FDSS; hits give high values. B-score at 10 µM. 0.63% of 310,000 active;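 active = plate-corrected calcium response at least 3 library SD above typical, normal starting fluorescence, not activating the receptor alone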;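 note: compound read alongside a low EC10 to EC30 dose of BAM8-22 agonist; peak minus trough fluorescence over baseline measured at the second addition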
An asterisk follows results filed as active; i = inactive; x = no result given. This is a sample that favours compounds with a hit; in the whole collection about 3.5% have one here.

SMILES	MrgX1 agonist	RGS4 block	MrgX1 antagonist	RGS4 pot	MrgX1 PAM
COc1ccc(/C=N/NC(=O)NC23CC4CC(CC(C4)C2)C3)c(OC)c1	i	i	i	i	6.9*
Cc1ccc(/C=C/C2=NN(Cc3ccccc3)C(=O)CC2)cc1	i	i	i	i	i
Cc1ccc(-c2nc3cnccn3c2Nc2ccc3c(c2)OCO3)o1	i	i	i	i	i
CC(=O)CSc1ncnc2sc3c(c12)CCC3	i	i	i	i	i
O=[N+]([O-])c1ccc(Oc2cccc(Br)c2)c2ccncc12	i	i	i	i	7.9*
CCC[n+]1c(C)sc2c(OC)ccc(OC)c21	i	i	-5.5*	i	i
CC1(C)Cc2c(cnn2-c2cccc(F)c2)C(NC(=O)CSc2ccncc2)C1 (centres undefined)	i	i	i	i	i
Cc1ccc(Cn2c(SCC(=O)N(C)C3CCS(=O)(=O)C3)nc3ccccc3c2=O)cc1 (centres undefined)	i	i	i	i	i
CCn1cc(C2=NOC(C(=O)Nc3cccc(C(C)=O)c3)C2)c(C)n1 (centres undefined)	i	i	-4.8*	i	i
Oc1ccccc1C1CC(c2cccs2)=NC(c2ccc(Cl)cc2)N1 (centres undefined)	i	i	i	i	7.4*
COc1ccc(CCNC(=O)c2cc(C(=O)c3cc(C)ccc3O)cn(CCc3ccc(OC)cc3)c2=O)cc1	i	i	i	-8.7*	i
O=C(COCc1cc(-c2ccc3c(c2)OCO3)on1)N1CCCCC1	i	i	i	i	i
Cc1cc(=O)[nH]c(N/N=C/c2ccco2)n1	i	i	i	i	i
COc1ccc(NC(=O)C/C(C)=N/NC(=O)COc2ccc(OC)cc2)cc1	i	i	i	i	i
Cc1ccc(/C=N/NC(=O)c2cccc(S(=O)(=O)Nc3ccccc3Cl)c2)o1	i	i	i	i	13*
OCCN1C[C@H](O)[C@@H](O)[C@H](O)[C@H]1CO	i	i	-9.5*	i	i
Cc1onc(-c2ccccc2)c1C(=O)Nc1ccccc1NC(=O)c1c(-c2ccccc2)noc1C	i	i	i	i	i
COc1ccccc1NC(=O)CNc1ccc(F)c(Cl)c1	i	i	i	i	i
O=c1[nH]c(S)c(/C=C2\C=Nc3ccccc32)s1	i	i	-5.4*	i	i
COc1ccc(/C=N/Nc2cc(C)nc3ccc(Br)cc23)cc1	i	i	i	i	i
O=C(NC1CC2CCCC(C1)N2C(=O)Nc1ccc(F)cc1)c1ccccc1 (centres undefined)	i	i	i	i	i
CCc1cc2ccccc2nc1SCC(=O)N1CCN(C(=O)c2ccco2)CC1	x	i	x	i	x
Cc1ccc(CN(C)C(=O)c2cc(COc3ccc(F)cc3Cl)on2)o1	i	i	i	i	i
Cc1cc(/C=C(/C#N)c2nc3ccccc3[nH]2)c(C)n1-c1cccc([N+](=O)[O-])c1	i	i	i	-7.1*	i
S=C(Nc1cccc(Cl)c1)NC1CC2CCCC(C1)N2C1CCCC1 (centres undefined)	i	i	i	i	i
SMILES	MrgX1 agonist	RGS4 block	MrgX1 antagonist	RGS4 pot	MrgX1 PAM
CCOC(=O)N1CCN(S(=O)(=O)c2ccc(C(=O)N(CCCN(C)C)c3nc4cc(OC)ccc4s3)cc2)CC1	i	i	i	-7.6*	i
CCOC(=O)c1cnc2c(C)cccc2c1NCCc1ccc(OC)c(OC)c1	i	i	i	-7.4*	i
C[N+]1(CC#CC(O)(c2ccccc2)c2ccccc2)CCCC1	i	i	i	-8.4*	i
N#C/C(=C/c1cn[nH]c1-c1ccc(Br)cc1)C(=O)O	i	i	i	i	i
Cc1c(NC(=O)Nc2ccc(C#N)cc2)c(=O)n(-c2ccccc2)n1C	i	i	i	i	i
O=C(Cn1nc2n(c1=O)-c1ccccc1SC2)N/N=C/c1cccs1	i	i	i	i	i
Cc1nc(N2CCN(Cc3ccccc3)CC2)nc2c1C(=O)CC(C)C2 (centres undefined)	i	i	i	i	i
Cc1ccc(C)c(NC(=O)/C(C#N)=C/c2ccc(Sc3nncn3C)c([N+](=O)[O-])c2)c1	i	6.2*	i	i	i
COCCn1c(SCC(=O)Nc2sccc2C(N)=O)nc2cc(Cl)ccc2c1=O	i	i	i	i	i
Cc1ccsc1/C=C/c1ccc2ccccc2n1	i	i	i	i	i
C#CCN(C)CC/C=C1\c2ccccc2CSc2ccccc21	i	i	i	-8.7*	i
Cc1onc(-c2ccccc2)c1C(=O)NNC(=O)c1ccccc1O	i	i	i	i	i
N#Cc1ccccc1Oc1ccccc1C=O	27*	i	i	i	i
COc1ccnc(CSC(N)=Nc2cccc(C(F)(F)F)c2)c1	i	i	i	i	i
CCCCN1C[C@H](O)[C@@H](O)[C@H](O)[C@H]1CO	i	i	i	i	i
NS(=O)(=O)c1ccc(N/N=C/c2ccccc2Br)cc1	i	i	i	i	6.8*
O=C1CC(c2ccccc2)CC(O)=C1C=NCCc1ccccc1 (centres undefined)	i	i	i	i	11*
Cc1cccc(NC(=O)c2cccc(NC(=O)c3ccco3)c2)c1C	i	i	i	i	i
CN(C)S(=O)(=O)N1CCC(Oc2cccc(C(=O)NCCC3=CCCCC3)c2)CC1	i	i	-4.5*	i	i
CC(=O)Nc1ccc(S(=O)(=O)NCc2ccc(C(=O)NCc3ccc(Cl)cc3)cc2)cc1	i	i	i	i	i
O=C(Oc1ccc2ccc(=O)oc2c1)c1ccco1	i	i	i	i	i
Cc1ccc(NC(=O)CSCC(=O)Nc2cccc3ncccc23)cc1	i	i	i	i	i
C#CCOCCOCCOCCNc1nc(N2CCN(C(=O)CCCCCCCCCCNC(=O)Cn3cc(CCCCCN)nn3)CC2)nc(N2CCN(C(=O)CCCCCCCCCCNC(=O)[C@H](CO)n3cc(CCCCCN)nn3)CC2)n1	i	x	i	x	i
CCn1c(COc2ccc(OC)cc2)nc2ccccc21	i	i	i	i	i
COc1cc(OC)nc(Oc2ccccc2C(=O)Oc2cccc(C)c2)n1	i	i	i	i	i

Source: PubChem BioAssay (Johns Hopkins Ion Channel Center)
